# Source: ChEMBL document CHEMBL3525903 (Drug Metab Dispos, 2013)
# Key:
# [1] = biological target: T1, Solute carrier family 22 member 11 (Homo sapiens, UniProt Q9NSA0); test: Inhibition of OAT4 (unknown origin) expressed in HEK293 cells assessed as reduction of [3H]E-sul substrate uptake at 500 uM by liquid scintillation counting; assay type: ADME, cell-based; conditions: hek293, 500 µM
# T1 sequence (Q9NSA0 whole entry): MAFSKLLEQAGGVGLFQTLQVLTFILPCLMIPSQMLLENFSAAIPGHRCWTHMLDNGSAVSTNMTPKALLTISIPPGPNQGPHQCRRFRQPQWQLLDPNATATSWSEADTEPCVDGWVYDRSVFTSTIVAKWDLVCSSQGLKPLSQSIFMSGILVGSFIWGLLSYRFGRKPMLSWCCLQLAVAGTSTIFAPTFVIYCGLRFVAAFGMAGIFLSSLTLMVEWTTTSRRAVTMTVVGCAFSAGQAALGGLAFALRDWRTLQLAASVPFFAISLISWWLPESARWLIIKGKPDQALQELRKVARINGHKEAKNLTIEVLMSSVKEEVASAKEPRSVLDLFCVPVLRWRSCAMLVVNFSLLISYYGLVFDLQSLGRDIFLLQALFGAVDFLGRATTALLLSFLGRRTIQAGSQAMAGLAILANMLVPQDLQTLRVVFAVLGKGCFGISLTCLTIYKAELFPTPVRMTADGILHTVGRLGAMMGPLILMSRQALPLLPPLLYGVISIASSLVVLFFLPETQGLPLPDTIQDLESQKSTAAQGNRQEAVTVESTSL
# Summary of the method: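 HEK293 cells transfected with OAT4, incubated with 0.1 μM [3H]E-sul and probenecid 500 µM as the inhibitor. Uptake counted by scintillation, normalised to protein, with vector uptake subtracted.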
# [2] = biological target: T2, Organic anion transporter 3 (Homo sapiens, UniProt Q8TCC7); test: Inhibition of OAT3 (unknown origin) expressed in HEK293 cells assessed as reduction of [3H]E-sul substrate uptake at 100 uM by liquid scintillation counting; assay type: ADME, cell-based; conditions: hek293, 100 µM
# T2 sequence (Q8TCC7 whole entry): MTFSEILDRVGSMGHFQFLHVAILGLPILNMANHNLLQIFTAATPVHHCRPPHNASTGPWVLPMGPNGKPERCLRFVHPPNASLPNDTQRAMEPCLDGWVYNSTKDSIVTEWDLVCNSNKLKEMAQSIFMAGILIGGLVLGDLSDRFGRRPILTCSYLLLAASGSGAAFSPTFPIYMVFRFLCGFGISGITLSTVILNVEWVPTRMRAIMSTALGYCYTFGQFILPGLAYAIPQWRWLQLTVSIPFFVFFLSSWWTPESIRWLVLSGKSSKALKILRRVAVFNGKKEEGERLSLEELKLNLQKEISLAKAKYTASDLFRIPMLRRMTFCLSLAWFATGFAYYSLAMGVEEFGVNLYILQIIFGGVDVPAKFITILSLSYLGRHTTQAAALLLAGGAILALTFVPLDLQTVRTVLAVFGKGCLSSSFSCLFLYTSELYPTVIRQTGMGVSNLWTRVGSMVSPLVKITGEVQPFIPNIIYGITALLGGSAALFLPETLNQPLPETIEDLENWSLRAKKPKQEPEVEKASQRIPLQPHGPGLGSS
# Summary of the method: (§1)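 HEK293 cells transiently transfected with OAT, OATP or OCT plasmid (FuGENE6; 24 h, then 24 h more with sodium butyrate), or stable OCTN1/OCTN2 lines; vector-transfected cells as control. Washed, preincubated 15–60 min at 37 °C in modified Krebs-Henseleit/25 mM HEPES buffer. Uptake of radiolabelled substrate, 100 µM inhibitor. Cells lysed in NaOH and counted by scintillation; counts normalised to medium radioactivity and Lowry protein; vector uptake subtracted.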
# OCTN2 = biological target: T3, OCTN2 (Homo sapiens, UniProt O76082); test: Inhibition of OCTN2 (unknown origin) expressed in HEK293 cells assessed as reduction of [3H]carnitine substrate uptake at 1500 uM by liquid scintillation counting; assay type: cell-based; conditions: HEK293 cells expressing OCTN2, probe [3H]carnitine
# T3 sequence (O76082 whole entry): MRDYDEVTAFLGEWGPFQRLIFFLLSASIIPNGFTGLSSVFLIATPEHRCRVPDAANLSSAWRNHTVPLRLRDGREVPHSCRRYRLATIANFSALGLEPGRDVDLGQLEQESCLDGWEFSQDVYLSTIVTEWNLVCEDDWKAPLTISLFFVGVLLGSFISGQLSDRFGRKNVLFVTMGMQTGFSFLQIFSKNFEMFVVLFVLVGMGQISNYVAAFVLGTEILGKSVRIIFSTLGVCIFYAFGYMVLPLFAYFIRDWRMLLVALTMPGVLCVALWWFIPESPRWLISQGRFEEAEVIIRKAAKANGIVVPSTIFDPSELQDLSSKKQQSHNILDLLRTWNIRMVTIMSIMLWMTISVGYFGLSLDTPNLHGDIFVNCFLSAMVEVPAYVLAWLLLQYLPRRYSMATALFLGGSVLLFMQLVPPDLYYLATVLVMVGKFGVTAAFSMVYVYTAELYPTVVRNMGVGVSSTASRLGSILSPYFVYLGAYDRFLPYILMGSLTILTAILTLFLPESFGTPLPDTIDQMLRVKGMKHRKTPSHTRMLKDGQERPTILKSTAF
# Summary of the method: (§2)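 HEK293 cells stably expressing OCTN1 or OCTN2, cultured two days before the assay. Quinidine 1500 µM tested against [3H]ergothioneine (1 μM, OCTN1) or [3H]carnitine (0.1 μM, OCTN2). Vector-cell uptake subtracted.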
# OCTN1 (SLC22A4) = biological target: T4, OCTN1 (SLC22A4) (Homo sapiens, UniProt Q9H015); test: Inhibition of OCTN1 (unknown origin) expressed in HEK293 cells assessed as reduction of [3H]ergothioneine substrate uptake at 1500 uM by liquid scintillation counting; assay type: cell-based; conditions: HEK293 cells expressing OCTN1, probe [3H]ergothioneine; summary of the method: as §2
# T4 sequence (Q9H015 whole entry): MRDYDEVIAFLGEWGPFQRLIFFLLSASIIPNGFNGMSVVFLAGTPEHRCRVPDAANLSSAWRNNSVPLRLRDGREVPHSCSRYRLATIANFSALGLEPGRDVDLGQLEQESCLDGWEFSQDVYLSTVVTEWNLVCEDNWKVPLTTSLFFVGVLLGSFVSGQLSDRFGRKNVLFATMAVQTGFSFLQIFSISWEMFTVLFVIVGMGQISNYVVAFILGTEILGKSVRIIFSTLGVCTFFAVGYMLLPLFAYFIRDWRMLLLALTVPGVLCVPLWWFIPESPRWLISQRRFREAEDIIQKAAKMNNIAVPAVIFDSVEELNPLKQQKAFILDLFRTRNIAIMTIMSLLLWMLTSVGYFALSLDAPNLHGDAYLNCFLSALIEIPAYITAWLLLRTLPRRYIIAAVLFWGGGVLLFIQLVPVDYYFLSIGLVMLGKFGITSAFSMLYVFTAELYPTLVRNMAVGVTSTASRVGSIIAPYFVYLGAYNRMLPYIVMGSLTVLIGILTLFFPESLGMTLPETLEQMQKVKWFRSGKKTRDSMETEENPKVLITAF
# [3] = biological target: T5, Broad substrate specificity ATP-binding cassette transporter ABCG2 (Homo sapiens, UniProt Q9UNQ0); test: Inhibition of human BCRP expressed in MDCK2 cells assessed as reduction of [3H]E-sul substrate transport at 50 uM by liquid scintillation counting; assay type: ADME, cell-based; conditions: mdck-ii
# T5 sequence (Q9UNQ0 whole entry): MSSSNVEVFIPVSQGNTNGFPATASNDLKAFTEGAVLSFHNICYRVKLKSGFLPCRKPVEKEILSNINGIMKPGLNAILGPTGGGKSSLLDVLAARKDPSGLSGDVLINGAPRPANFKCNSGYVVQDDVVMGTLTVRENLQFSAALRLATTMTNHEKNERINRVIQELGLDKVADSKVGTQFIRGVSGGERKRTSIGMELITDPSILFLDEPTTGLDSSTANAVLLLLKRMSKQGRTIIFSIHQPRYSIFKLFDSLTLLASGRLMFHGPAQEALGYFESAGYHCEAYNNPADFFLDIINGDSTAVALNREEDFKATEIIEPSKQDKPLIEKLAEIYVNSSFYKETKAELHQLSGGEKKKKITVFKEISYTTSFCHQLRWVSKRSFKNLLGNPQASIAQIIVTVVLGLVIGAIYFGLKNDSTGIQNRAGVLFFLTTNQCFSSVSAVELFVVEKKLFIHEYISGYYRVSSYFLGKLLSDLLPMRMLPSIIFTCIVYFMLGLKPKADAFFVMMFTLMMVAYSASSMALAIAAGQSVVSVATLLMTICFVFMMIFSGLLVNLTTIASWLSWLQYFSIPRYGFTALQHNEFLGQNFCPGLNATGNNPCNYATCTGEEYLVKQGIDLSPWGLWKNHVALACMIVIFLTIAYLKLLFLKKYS
# Summary of the method: (§3)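 Membrane vesicles made from MDCKII cells expressing BCRP or MRP2, and from parental cells (1 μg/μL protein). Run in Tris-sucrose buffer, pH 7.4, with 10 mM MgCl2, creatine phosphokinase and ATP, or AMP as control. Substrates: 0.035 μM [3H]E-sul for BCRP, 2 min; 0.033 μM [3H]E217βG for MRP2, 5 min; both at 37 °C. Stopped ice-cold, filtered, and counted by scintillation.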
# [4] = biological target: ATP-binding cassette sub-family C member 2 (Homo sapiens, UniProt Q92887); test: Inhibition of human MRP2 expressed in MDCK2 cells assessed as reduction of [3H]E217betaG substrate transport at 25 uM by liquid scintillation counting; assay type: ADME, cell-based; conditions: mdck-ii; summary of the method: as §3
# [5] = biological target: T6, Solute carrier organic anion transporter family member 1B3 (Homo sapiens, UniProt Q9NPD5); test: Inhibition of OATP1B3 (unknown origin) expressed in HEK293 cells assessed as reduction of [3H]CCK8 substrate uptake at 100 uM by liquid scintillation counting; assay type: ADME, cell-based; conditions: hek293, 100 µM; summary of the method: as §1
# T6 sequence (Q9NPD5 whole entry): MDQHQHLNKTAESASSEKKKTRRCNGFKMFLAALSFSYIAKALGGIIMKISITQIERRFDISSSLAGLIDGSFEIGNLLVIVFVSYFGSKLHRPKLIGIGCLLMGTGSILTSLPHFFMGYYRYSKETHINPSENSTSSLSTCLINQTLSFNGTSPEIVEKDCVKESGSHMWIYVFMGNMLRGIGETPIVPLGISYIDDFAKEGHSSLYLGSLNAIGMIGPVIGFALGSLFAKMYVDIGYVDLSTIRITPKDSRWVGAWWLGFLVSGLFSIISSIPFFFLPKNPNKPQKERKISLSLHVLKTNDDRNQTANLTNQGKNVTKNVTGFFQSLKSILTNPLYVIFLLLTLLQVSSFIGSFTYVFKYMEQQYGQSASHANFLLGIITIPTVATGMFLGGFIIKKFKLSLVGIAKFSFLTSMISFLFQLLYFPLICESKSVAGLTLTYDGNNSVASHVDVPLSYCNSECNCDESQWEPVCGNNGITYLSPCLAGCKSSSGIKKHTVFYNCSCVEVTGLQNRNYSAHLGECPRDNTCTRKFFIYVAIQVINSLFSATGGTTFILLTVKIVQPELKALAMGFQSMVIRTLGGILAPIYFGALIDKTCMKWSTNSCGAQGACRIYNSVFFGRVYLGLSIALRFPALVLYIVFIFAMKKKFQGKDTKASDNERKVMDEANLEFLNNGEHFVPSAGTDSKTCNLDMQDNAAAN
# [6] = biological target: T7, Solute carrier organic anion transporter family member 1B1 (Homo sapiens, UniProt Q9Y6L6); test: Inhibition of OATP1B1 (unknown origin) expressed in HEK293 cells assessed as reduction of [3H]E217betaG substrate uptake at 100 uM by liquid scintillation counting; assay type: ADME, cell-based; conditions: hek293, 100 µM; summary of the method: as §1
# T7 sequence (Q9Y6L6 whole entry): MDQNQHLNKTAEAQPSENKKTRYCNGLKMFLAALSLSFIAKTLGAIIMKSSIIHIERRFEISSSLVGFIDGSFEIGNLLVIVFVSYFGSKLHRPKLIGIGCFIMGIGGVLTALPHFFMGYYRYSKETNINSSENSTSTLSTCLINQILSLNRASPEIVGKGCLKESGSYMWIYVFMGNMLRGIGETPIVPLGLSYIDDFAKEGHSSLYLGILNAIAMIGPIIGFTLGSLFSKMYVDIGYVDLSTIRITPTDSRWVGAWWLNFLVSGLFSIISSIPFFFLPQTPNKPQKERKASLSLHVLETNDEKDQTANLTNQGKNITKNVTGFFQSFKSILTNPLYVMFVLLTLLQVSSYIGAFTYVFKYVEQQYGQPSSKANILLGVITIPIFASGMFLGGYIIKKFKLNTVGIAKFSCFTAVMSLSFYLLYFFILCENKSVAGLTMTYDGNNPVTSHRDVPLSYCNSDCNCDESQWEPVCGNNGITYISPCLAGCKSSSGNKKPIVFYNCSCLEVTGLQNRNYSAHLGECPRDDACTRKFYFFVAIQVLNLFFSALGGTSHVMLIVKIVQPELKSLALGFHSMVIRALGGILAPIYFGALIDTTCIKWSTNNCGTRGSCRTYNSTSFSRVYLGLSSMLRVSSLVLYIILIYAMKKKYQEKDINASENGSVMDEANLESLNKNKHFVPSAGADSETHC
# Sequence of ATP-binding cassette sub-family C member 2 (Q92887 whole entry): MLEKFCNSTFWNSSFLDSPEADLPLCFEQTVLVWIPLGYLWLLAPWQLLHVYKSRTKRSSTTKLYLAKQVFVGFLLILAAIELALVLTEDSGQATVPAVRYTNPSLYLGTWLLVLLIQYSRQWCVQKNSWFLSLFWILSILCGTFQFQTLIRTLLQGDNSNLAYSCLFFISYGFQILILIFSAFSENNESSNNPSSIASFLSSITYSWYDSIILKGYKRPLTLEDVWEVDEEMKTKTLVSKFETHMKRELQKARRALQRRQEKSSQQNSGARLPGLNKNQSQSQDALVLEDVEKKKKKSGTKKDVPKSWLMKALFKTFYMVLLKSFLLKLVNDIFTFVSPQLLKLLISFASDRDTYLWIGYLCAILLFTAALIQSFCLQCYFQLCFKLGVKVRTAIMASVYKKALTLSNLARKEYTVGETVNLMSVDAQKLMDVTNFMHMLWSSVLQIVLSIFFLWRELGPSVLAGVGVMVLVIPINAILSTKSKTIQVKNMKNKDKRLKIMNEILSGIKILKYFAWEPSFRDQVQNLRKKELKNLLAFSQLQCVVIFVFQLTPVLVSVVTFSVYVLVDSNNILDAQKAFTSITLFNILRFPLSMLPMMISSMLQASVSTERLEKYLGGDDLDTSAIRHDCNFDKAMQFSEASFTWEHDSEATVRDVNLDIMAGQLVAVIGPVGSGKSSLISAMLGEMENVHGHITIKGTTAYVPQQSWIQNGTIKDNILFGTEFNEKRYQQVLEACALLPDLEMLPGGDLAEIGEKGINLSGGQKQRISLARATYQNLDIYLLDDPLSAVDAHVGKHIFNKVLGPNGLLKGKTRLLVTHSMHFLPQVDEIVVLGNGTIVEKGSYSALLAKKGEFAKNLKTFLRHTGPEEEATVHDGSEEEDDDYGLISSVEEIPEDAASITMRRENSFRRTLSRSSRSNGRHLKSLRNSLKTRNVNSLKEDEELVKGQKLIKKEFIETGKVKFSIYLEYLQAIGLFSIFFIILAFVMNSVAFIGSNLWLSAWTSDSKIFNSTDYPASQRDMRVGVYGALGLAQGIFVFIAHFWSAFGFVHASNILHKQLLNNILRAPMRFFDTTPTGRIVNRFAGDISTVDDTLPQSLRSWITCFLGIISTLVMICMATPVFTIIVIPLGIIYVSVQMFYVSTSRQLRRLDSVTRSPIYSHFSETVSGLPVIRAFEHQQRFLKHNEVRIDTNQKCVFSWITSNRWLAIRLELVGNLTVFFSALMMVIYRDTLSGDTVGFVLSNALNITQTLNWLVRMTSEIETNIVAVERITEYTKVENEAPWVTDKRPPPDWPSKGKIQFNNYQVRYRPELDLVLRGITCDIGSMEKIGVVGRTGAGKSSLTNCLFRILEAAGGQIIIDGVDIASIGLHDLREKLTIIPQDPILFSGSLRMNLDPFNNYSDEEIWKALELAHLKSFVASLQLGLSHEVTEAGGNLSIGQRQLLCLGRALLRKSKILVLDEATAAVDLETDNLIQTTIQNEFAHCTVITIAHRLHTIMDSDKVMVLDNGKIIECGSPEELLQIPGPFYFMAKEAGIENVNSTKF
structure (smiles),measurement,setting,value
CCCN(CCC)S(=O)(=O)c1ccc(C(=O)O)cc1 [PROBENECID],inhibition (INH),[1],81.4%
same,inhibition (INH),[2],88.5%
C=C[C@H]1C[N@@]2CC[C@H]1C[C@@H]2[C@@H](O)c1ccnc2ccc(OC)cc12 [QUINIDINE],inhibition at 1500 µM,OCTN2,89.9%
same,inhibition at 1500 µM,OCTN1 (SLC22A4),83.9%
COc1cc2nc(N3CCN(C(=O)c4ccco4)CC3)nc(N)c2cc1OC [PRAZOSIN],inhibition (INH),[3],Active
CN(C)C(=O)CCSC(SCCC(=O)O)c1cccc(/C=C/c2ccc3ccc(Cl)cc3n2)c1 (stereo not drawn) [MK-571],inhibition (INH),[4],Active
CO[C@H]1/C=C/O[C@@]2(C)Oc3c(C)c(O)c4c(O)c(c(/C=N/N5CCN(C)CC5)c(O)c4c3C2=O)NC(=O)/C(C)=C\C=C\[C@H](C)[C@H](O)[C@@H](C)[C@@H](O)[C@@H](C)[C@H](OC(C)=O)[C@@H]1C [RIFAMPIN],inhibition (INH),[5],97.4%
same,inhibition (INH),[6],98.4%
